Assay results: ChEMBL document CHEMBL3259802, “Anticonvulsant evaluation of clubbed indole-1,2,4-triazine derivatives: a synthetic approach” (Eur J Med Chem, 2014)
The source made the active and inactive calls. No cut-off for these calls is given here.

Experiments:
Rattus norvegicus [1] = experiment: Increase in GABA level in Wistar rat whole brain at 30 mg/kg, po for 7 days measured at 4 hrs after last drug dose per 100 mg of tissue (reference value: 49.2 +/- 3.01 ug); type: functional
Rattus norvegicus [2] = experiment: Increase in GABA level in Wistar rat whole brain at 30 mg/kg, po after 2 hrs measured per 100 mg of tissue (reference value: 46.8 +/- 6.03 ug); type: functional
Mus musculus [3] = experiment: Anticonvulsant activity in Swiss albino mouse assessed as protection against maximal electroshock-induced tonic-clonic seizure spread measured at 300 mg/kg, ip after 0.5 hrs by MES test; type: functional, organism-based; design: dose 300 mg/kg
How it was run: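 Groups of four mice, screened 24 h beforehand with corneal shock (50 mA, 60 Hz, 0.2 s), saline drop in each eye. Test doses of 30, 100 or 300 mg/kg ip were suspended in 0.5% sodium carboxymethylcellulose. The shock was applied 0.5 h and 4.0 h after dosing. Protection: abolition of hind-limb tonic extension in half or more of the animals.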

Mus musculus [4] = experiment: Anticonvulsant activity in Swiss albino mouse assessed as protection against maximal electroshock-induced tonic-clonic seizure spread measured at 300 mg/kg, ip after 4 hrs by MES test; type: functional, organism-based; design: dose 300 mg/kg
How it was run: (§1)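 Swiss albino mice pre-screened 24 h earlier with 50 mA, 60 Hz, 0.2 s corneal shock; saline drop in eyes. Compounds in 0.5% sodium carboxymethylcellulose given i.p. at 30, 100 and 300 mg/kg; MES applied after 0.5 h and 4 h. Protection = abolition of hind limb tonic extensor component in half or more of four mice.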

Mus musculus [5] = experiment: Anticonvulsant activity in ip dosed Swiss albino mouse assessed as protection against pentylenetetrazole-induced seizures after 0.5 hrs; type: functional; conditions: read-out: MED
How it was run: (§2)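 Compounds in 0.5% sodium carboxymethylcellulose injected i.p. at 30, 100, 300 mg/kg (four mice per dose); at 0.5 h or 4 h, pentylenetetrazol 70 mg/kg given s.c. as 0.5% solution in posterior midline. Observation 30 min; absence of clonic spasm in half or more of animals scored as protection.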

Mus musculus [6] = experiment: Anticonvulsant activity in ip dosed Swiss albino mouse assessed as protection against pentylenetetrazole-induced seizures after 4 hrs; type: functional; conditions: read-out: MED; how it was run: as §2
Mus musculus [7] = experiment: Anticonvulsant activity in ip dosed Swiss albino mouse assessed as protection against maximal electroshock-induced seizure measured at the time of peak effect during phase 2 trials by MES test; type: functional
How it was run: (§3)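 Phase II quantitation: groups of six mice given a range of i.p. doses until at least three points fell within 10–90% seizure protection (MES or scPTZ) or rotarod neurotoxicity, tested at time of peak effect.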

Mus musculus [8] = experiment: Anticonvulsant activity in ip dosed Swiss albino mouse assessed as protection against pentylenetetrazole-induced seizure measured at the time of peak effect during phase 2 trials; type: functional; how it was run: as §3
Mus musculus [9] = experiment: Anticonvulsant activity in Swiss albino mouse assessed as protection against PTZ-induced seizure at 200 mg/kg, po administered 60 mins prior to pentylenetetrazole challenge; type: functional
Mus musculus [10] = experiment: Neurotoxicity in Swiss albino mouse assessed as motor impairment at 100 mg/kg, po by rotarod test; type: toxicity, organism-based; design: dose 100 mg/kg, route oral; conditions: in vivo
How it was run: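 Mice trained on rotarod (3.2 cm, 10 rpm) received 100 mg/kg orally in 0.5% sodium carboxymethylcellulose; neurotoxicity scored as percentage of animals failing to keep equilibrium on rod for 60 s.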

Mus musculus [11] = experiment: Anticonvulsant activity in Swiss albino mouse assessed as protection against maximal electroshock-induced seizures at 100 mg/kg, po administered 60 mins prior to maximal electroshock exposure by MES test; type: functional
How it was run: (§4)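 Mice (n=6/group) dosed orally at 100 mg/kg in 0.5% sodium carboxymethylcellulose 60 min before maximal electroshock (150 mA, 0.2 s, corneal electrodes). Duration of hind limb tonic extension noted; abolition scored as protection (% protected). Vehicle controls; mean ± SEM, one-way ANOVA followed by Dunnett's method.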

Mus musculus [12] = experiment: Anticonvulsant activity in ip dosed Swiss albino mouse assessed as protection against maximal electroshock-induced tonic-clonic seizure spread measured after 0.5 hrs by MES test; type: functional; conditions: read-out: MED; how it was run: as §1
Mus musculus [13] = experiment: Anticonvulsant activity in ip dosed Swiss albino mouse assessed as protection against maximal electroshock-induced tonic-clonic seizure spread measured after 4 hrs by MES test; type: functional; conditions: read-out: MED; how it was run: as §1
Mus musculus [14] = experiment: Neurotoxicity in Swiss albino mouse assessed as minimal motor impairment at 300 mg/kg, ip after 0.5 hrs by rotarod test; type: toxicity, organism-based; design: dose 300 mg/kg, route intraperitoneal; conditions: in vivo
How it was run: (§5)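 Rotarod minimal motor impairment: mice trained on 3.2 cm rod at 10 rpm; i.p. doses of 30, 100 and 300 mg/kg, four mice each, tested at 0.5 h and 4 h. Neurotoxicity = failure to stay on rod at least 1 min in each of three trials.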

Mus musculus [15] = experiment: Neurotoxicity in Swiss albino mouse assessed as minimal motor impairment at 300 mg/kg, ip after 4 hrs by rotarod test; type: toxicity, organism-based; design: dose 300 mg/kg, route intraperitoneal; conditions: in vivo; how it was run: as §5
Mus musculus [16] = experiment: Anticonvulsant activity in Swiss albino mouse assessed as time duration of hind limb tonic extenstion at 100 mg/kg, po administered 60 mins prior to maximal electroshock exposure by MES test (reference value: 16.20 +/- 0.50 secs); type: functional, Hindlimb; how it was run: as §4
Mus musculus [17] = experiment: Anticonvulsant activity in Swiss albino mouse assessed as seizure latency to onset of clonus at 100 mg/kg, po administered 60 mins prior to pentylenetetrazole challenge (reference value: 1.54 +/- 0.90 mins); type: functional
Mus musculus [18] = experiment: Anticonvulsant activity in Swiss albino mouse assessed as protection against PTZ-induced seizure at 100 mg/kg, po administered 60 mins prior to pentylenetetrazole challenge; type: functional
[19] = Neurotoxicity in ip dosed Swiss albino mouse measured during phase 2 trials by rotarod test; type: toxicity, organism-based; conditions: in vivo; how it was run: as §3
Mus musculus [20] = species: Mus musculus; experiment: Protective index, ratio of TD50 for Swiss albino mouse to ED50 for anticonvulsant activity in PTZ-treated Swiss albino mouse
Rattus norvegicus [21] = experiment: Increase in GABA level in Wistar rat whole brain at 100 mg/kg, ip after 2 hrs measured per 100 mg of tissue (reference value: 46.8 +/- 6.03 ug); type: functional; conditions: route intraperitoneal
How it was run: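 Adult Wistar rats, six per group, given 100 mg/kg i.p. (clobazam 30 mg/kg p.o. reference); decapitated 2 h later, whole brains put into ice-cold 80% ethanol and GABA determined enzymatically in tissue extracts. Mean ± SEM; Student's t test versus control.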

[22] = Displacement of [3H]BTX-B from neurotoxin site 2 of voltage-gated sodium channel in rat cerebral cortex synaptoneurosomes by scintillation counting analysis; type: tissue-based
Rattus norvegicus [23] = species: Rattus norvegicus; experiment: Displacement of [3H]BTX-B from neurotoxin site 2 of voltage-gated sodium channel in rat cerebral cortex synaptoneurosomes at 100 uM by scintillation counting analysis; type: tissue-based
Mus musculus [24] = experiment: Anticonvulsant activity in Swiss albino mouse assessed as protection against pentylenetetrazole-induced seizures at 300 mg/kg, ip after 0.5 hrs; type: functional, organism-based; design: dose 300 mg/kg; how it was run: as §2
Mus musculus [25] = experiment: Neurotoxicity in Swiss albino mouse assessed as minimal motor impairment at 100 mg/kg, ip after 0.5 hrs by rotarod test; type: toxicity, organism-based; design: dose 100 mg/kg, route intraperitoneal; conditions: in vivo; how it was run: as §5
Mus musculus [26] = experiment: Neurotoxicity in Swiss albino mouse assessed as minimal motor impairment at 100 mg/kg, ip after 4 hrs by rotarod test; type: toxicity, organism-based; design: dose 100 mg/kg, route intraperitoneal; conditions: in vivo; how it was run: as §5
Mus musculus [27] = experiment: Anticonvulsant activity in Swiss albino mouse assessed as decrease in time duration of hind limb tonic extenstion at 30 mg/kg, po administered 60 mins prior to maximal electroshock exposure by MES test; type: functional, organism-based; design: dose 30 mg/kg; conditions: Hindlimb
Mus musculus [28] = experiment: Anticonvulsant activity in Swiss albino mouse assessed as protection against maximal electroshock-induced seizures at 30 mg/kg, po administered 60 mins prior to maximal electroshock exposure by MES test; type: functional

Compound: CN1C(=O)CC(=O)N(c2ccccc2)c2cc(Cl)ccc21 [CLOBAZAM]
- Activity (Rattus norvegicus [1]): 110 µg
- Activity (Rattus norvegicus [2]): 101 µg

Compound: CCC1(C)CC(=O)NC1=O (configuration not stated) [ETHOSUXIMIDE]
- Activity (Mus musculus [3]): inactive
- Activity (Mus musculus [4]): inactive
- minimal effective dose (Mus musculus [5]): 100 mg/kg
- minimal effective dose (Mus musculus [6]): 300 mg/kg
- ED50 (Mus musculus [7]): > 1000 mg/kg
- ED50 (Mus musculus [8]): 130 mg/kg

Compound: CCCC(CCC)C(=O)[O-].[Na+] [VALPROATE SODIUM]
- Activity (Mus musculus [9]): 100%
- Activity (Mus musculus [10]): Non-toxic

Compound: CC(=O)c1c(-c2ccccc2)n(C2=NNC(=S)NC2N)c2ccc(F)cc12 (configuration not stated)
- Activity (Mus musculus [11]): 100%
- minimal effective dose (Mus musculus [12]): 30 mg/kg
- minimal effective dose (Mus musculus [13]): 30 mg/kg
- minimal effective dose (Mus musculus [5]): 100 mg/kg
- minimal effective dose (Mus musculus [6]): 100 mg/kg
- Activity (Mus musculus [14]): Non-toxic
- Activity (Mus musculus [15]): Non-toxic
- Time (Mus musculus [16]): 5.4 s
- Time (Mus musculus [17]): 9.8 min
- Activity (Mus musculus [18]): 83.3%
- Activity (Mus musculus [10]): Non-toxic
- ED50 (Mus musculus [7]): 7 mg/kg
- TD50 [19]: 290 mg/kg
- ED50 (Mus musculus [8]): 68 mg/kg
- Ratio TD50/ED50 (Mus musculus [20]): 3.39
- Activity (Rattus norvegicus [21]): 93.5 µg
- Activity (Rattus norvegicus [1]): 110 µg
- IC50 [22]: 108 µM
- inhibition (Rattus norvegicus [23]): 50.4%

Compound: NC1NC(=S)NN=C1n1c(-c2ccccc2)c(S(N)(=O)=O)c2cc(Cl)ccc21 (configuration not stated)
- TD50 [19]: 185 mg/kg

Compound: NC1NC(=S)NN=C1n1c(-c2ccccc2)c(S(N)(=O)=O)c2cc(F)ccc21 (configuration not stated)
- TD50 [19]: 225 mg/kg

Compound: NC1NC(=S)NN=C1n1c(-c2ccccc2)c(C(=O)O)c2cc([N+](=O)[O-])ccc21 (configuration not stated)
- TD50 [19]: 180 mg/kg

Compound: CC(=O)c1c(-c2ccccc2)n(C2=NNC(=S)NC2N)c2ccc(C(F)(F)F)cc12 (configuration not stated)
- Activity (Mus musculus [11]): 33.3%
- minimal effective dose (Mus musculus [12]): 30 mg/kg
- minimal effective dose (Mus musculus [13]): 30 mg/kg
- Activity (Mus musculus [24]): inactive
- minimal effective dose (Mus musculus [6]): 300 mg/kg
- Activity (Mus musculus [14]): Non-toxic
- Activity (Mus musculus [15]): Non-toxic
- Time (Mus musculus [16]): 13.5 s
- ED50 (Mus musculus [7]): 40 mg/kg
- TD50 [19]: 95 mg/kg
- Activity (Rattus norvegicus [21]): 75.4 µg
- Activity (Rattus norvegicus [1]): 79.1 µg

Compound: O=C1NC(=O)C(c2ccccc2)(c2ccccc2)N1 [PHENYTOIN]
- Activity (Mus musculus [25]): Non-toxic
- minimal effective dose (Mus musculus [12]): 30 mg/kg
- minimal effective dose (Mus musculus [13]): 30 mg/kg
- Activity (Mus musculus [26]): Non-toxic
- inhibition (Mus musculus [27]): Active
- Activity (Mus musculus [28]): 100%
- Activity (Mus musculus [10]): Non-toxic
- IC50 [22]: 126 µM
- inhibition (Rattus norvegicus [23]): 49.6%

Compound: NC(=O)c1c(-c2ccccc2)n(C2=NNC(=S)NC2N)c2ccc([N+](=O)[O-])cc12 (configuration not stated)
- Activity (Mus musculus [11]): 50%
- minimal effective dose (Mus musculus [12]): 30 mg/kg
- minimal effective dose (Mus musculus [13]): 30 mg/kg
- minimal effective dose (Mus musculus [5]): 300 mg/kg
- minimal effective dose (Mus musculus [6]): 300 mg/kg
- Activity (Mus musculus [14]): Non-toxic
- Activity (Mus musculus [15]): Non-toxic
- Time (Mus musculus [16]): 12.7 s
- Activity (Mus musculus [10]): Non-toxic
- ED50 (Mus musculus [7]): 24 mg/kg
- TD50 [19]: 125 mg/kg
- Activity (Rattus norvegicus [21]): 85.4 µg
- Activity (Rattus norvegicus [1]): 88.4 µg

Compound: NC1NC(=S)NN=C1n1c(-c2ccccc2)c(C(=O)O)c2cc(C(F)(F)F)ccc21 (configuration not stated)
- TD50 [19]: 100 mg/kg
